{
  "source": "ChEMBL document CHEMBL1123489",
  "about": "“Antineoplastic activity of 3'-(chloroethyl)nitrosourea analogues of 2'-deoxyuridine and 2'-deoxy-5-fluorouridine” (J Med Chem, 1986)",
  "key": {"L1210 [1]": {"tested_on": "L1210", "test": "Compound was tested in vitro for alkylating activity against L1210 leukemia cells in tumor bearing mice", "assay_type": "functional, Mus musculus", "how_it_was_run": "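4-(4-Nitrobenzyl)pyridine alkylation measured after 120 min at 37 °C, pH 6.4. Activity expressed relative to BCNU (set at 1.00). Three determinations per compound.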"}, "L1210 [2]": {"tested_on": "L1210", "test": "Compound was tested in vitro for carbomoylating activity against L1210 leukemia cells in tumor bearing mice", "assay_type": "functional, Mus musculus", "how_it_was_run": "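Extent of carbamoylation of 5'-amino-5'-deoxythymidine measured after incubation with nitrosourea for 6 h at 37 °C in phosphate-buffered saline. Activity expressed relative to BCNU (set at 1.00). Three determinations per compound.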"}, "L1210 [3]": {"tested_on": "L1210", "test": "Compound was tested in vitro for cytotoxicity against L1210 leukemia cells in tumor bearing mice.", "assay_type": "functional", "details": "Mus musculus, read-out: ED50 (the source's name)", "how_it_was_run": "(§1)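 Mouse L1210 cells grown in suspension in Fischer's medium with 10% horse serum, 37 °C, 5% CO2. Exponential-phase cells at 2 × 10⁴ cells/mL exposed to compound. Cell number counted against drug-free control after 24, 48 and 72 h. ED50 (concentration inhibiting growth by 50%) estimated from dose-response curves from replicate independent experiments.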"}, "[4]": {"test": "Half-life, determined by incubation at 37 degree celsius in PBS (pH 7.4)"}, "L1210 [5]": {"tested_on": "L1210", "test": "Effect on the maximum weight loss of mice bearing L1210 leukemia at a dose of 80 mg/kg on days 11", "assay_type": "functional, Mus musculus"}, "L1210 [6]": {"tested_on": "L1210", "test": "Effect on the survival time of mice bearing L1210 leukemia at a dose of 20 mg/kg", "assay_type": "functional, Mus musculus", "how_it_was_run": "(§2)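 L1210 ascites cells from 7-day growths in donor CDF1 female mice were diluted in isotonic saline, and about 10^5 cells were injected i.p. Drug was given as one i.p. injection in isotonic saline, 24 h after implantation. Groups held five or six weight-matched mice, with saline vehicle controls. T/C × 100 = treated/control survival time in dying animals; >60-day survivors counted.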"}, "L1210 [7]": {"tested_on": "L1210", "test": "Effect on the survival time of mice bearing L1210 leukemia at a dose of 40 mg/kg", "assay_type": "functional, Mus musculus", "how_it_was_run": "as §2"}, "L1210 [8]": {"tested_on": "L1210", "test": "Effect on the survival time of mice bearing L1210 leukemia at a dose of 80 mg/kg", "assay_type": "functional, Mus musculus", "how_it_was_run": "as §2"}, "L1210 [9]": {"tested_on": "L1210", "test": "Effect on the survival time of mice bearing L1210 leukemia at a dose of 40 mg/kg on 30th day", "assay_type": "functional, Mus musculus"}, "L1210 [10]": {"tested_on": "L1210", "test": "Effect on the survival time of mice bearing L1210 leukemia at a dose of 80 mg/kg on 30th day", "assay_type": "functional, Mus musculus"}, "L1210 [11]": {"tested_on": "L1210", "test": "Compound was tested in vitro for cytotoxicity against L1210 leukemia cells in tumor bearing mice", "assay_type": "functional", "details": "Mus musculus, read-out: ED50 (the source's name)", "how_it_was_run": "as §1"}, "L1210 [12]": {"tested_on": "L1210", "test": "Effect on the survival time of mice bearing L1210 leukemia at a dose of 20 mg/kg on 30th day", "assay_type": "functional, Mus musculus"}, "L1210 [13]": {"tested_on": "L1210", "test": "Effect on the maximum weight loss of mice bearing L1210 leukemia at a dose of 20 mg/kg", "details": "Mus musculus"}, "L1210 [14]": {"tested_on": "L1210", "test": "Effect on the maximum weight loss of mice bearing L1210 leukemia at a dose of 40 mg/kg on days 6-8"}, "L1210 [15]": {"tested_on": "L1210", "test": "Effect on the maximum weight loss of mice bearing L1210 leukemia at a dose of 80 mg/kg on days 9", "assay_type": "functional, Mus musculus"}, "L1210 [16]": {"tested_on": "L1210", "test": "Effect on the maximum weight loss of mice bearing L1210 leukemia at a dose of 40 mg/kg on days 5-8"}},
  "data": [
    {"smiles": "O=NN(CCCl)C(=O)NCCCl", "note": "[CARMUSTINE]", "values": [
      {"measurement": "Activity", "setting": "L1210 [1]", "value": 1},
      {"measurement": "Activity", "setting": "L1210 [2]", "value": 1},
      {"measurement": "EC50", "setting": "L1210 [3]", "value": 4, "unit": "µM"},
      {"measurement": "half-life", "setting": "[4]", "value": 50, "unit": "min"}
    ]},
    {"smiles": "NC1CC(n2cc(F)c(=O)[nH]c2=O)OC1CO", "note": "(stereo not given)", "values": [
      {"measurement": "EC50", "setting": "L1210 [3]", "value": 15, "unit": "µM"}
    ]},
    {"smiles": "Cc1cn([C@H]2C[C@H](N)[C@@H](CO)O2)c(=O)[nH]c1=O", "note": "[3-AMINO- 3-DEOXYTHYMIDINE]", "values": [
      {"measurement": "EC50", "setting": "L1210 [3]", "value": 0.8, "unit": "µM"}
    ]},
    {"smiles": "O=NN(CCCl)C(=O)N[C@@H]1CC(n2ccc(=O)[nH]c2=O)O[C@@H]1CO", "note": "(stereo not given in full)", "values": [
      {"measurement": "Activity", "setting": "L1210 [1]", "value": 1.65},
      {"measurement": "Activity", "setting": "L1210 [2]", "value": 0.85},
      {"measurement": "Max weight loss", "setting": "L1210 [5]", "value": 21, "unit": "%"},
      {"measurement": "Average survival days", "setting": "L1210 [6]", "value": 20.4},
      {"measurement": "Body weight", "setting": "L1210 [6]", "value": 18.8, "unit": "g"},
      {"measurement": "T/C", "setting": "L1210 [6]", "value": 243, "unit": "%"},
      {"measurement": "Weight change", "setting": "L1210 [6]", "value": 9, "unit": "%"},
      {"measurement": "Average survival days", "setting": "L1210 [7]", "value": 31},
      {"measurement": "Body weight", "setting": "L1210 [7]", "value": 19, "unit": "g"},
      {"measurement": "T/C", "setting": "L1210 [7]", "value": 369, "unit": "%"},
      {"measurement": "Weight change", "setting": "L1210 [7]", "value": 5, "unit": "%"},
      {"measurement": "Average survival days", "setting": "L1210 [8]", "value": 8.3},
      {"measurement": "Body weight", "setting": "L1210 [8]", "value": 19.5, "unit": "g"},
      {"measurement": "T/C", "setting": "L1210 [8]", "value": 99, "unit": "%"},
      {"measurement": "Weight change", "setting": "L1210 [8]", "value": 13, "unit": "%"},
      {"measurement": "Body weight", "setting": "L1210 [9]", "value": 22.1, "unit": "g"},
      {"measurement": "Body weight", "setting": "L1210 [10]", "value": 20.8, "unit": "g"},
      {"measurement": "EC50", "setting": "L1210 [11]", "value": 12.5, "unit": "µM"},
      {"measurement": "Body weight", "setting": "L1210 [12]", "value": 22, "unit": "g"},
      {"measurement": "half-life", "setting": "[4]", "value": 27.3, "unit": "min"},
      {"measurement": "Max weight loss", "setting": "L1210 [13]", "value": "None"},
      {"measurement": "Max weight loss", "setting": "L1210 [14]", "value": 2, "unit": "%"}
    ]},
    {"smiles": "Cc1cn(C2CC(NC(=O)N(CCCl)N=O)C(CO)O2)c(=O)[nH]c1=O", "note": "(stereo not given)", "values": [
      {"measurement": "Activity", "setting": "L1210 [1]", "value": 2},
      {"measurement": "Activity", "setting": "L1210 [2]", "value": 0.85},
      {"measurement": "EC50", "setting": "L1210 [3]", "value": 1.5, "unit": "µM"},
      {"measurement": "half-life", "setting": "[4]", "value": 37.3, "unit": "min"}
    ]},
    {"smiles": "N[C@H]1C[C@H](n2ccc(=O)[nH]c2=O)O[C@@H]1CO", "values": [
      {"measurement": "EC50", "setting": "L1210 [3]", "value": 18, "unit": "µM"}
    ]},
    {"smiles": "O=NN(CCCl)C(=O)N[C@@H]1CC(n2cc(F)c(=O)[nH]c2=O)O[C@@H]1CO", "note": "(stereo not given in full)", "values": [
      {"measurement": "Activity", "setting": "L1210 [1]", "value": 1.78},
      {"measurement": "Activity", "setting": "L1210 [2]", "value": 0.77},
      {"measurement": "EC50", "setting": "L1210 [3]", "value": 2.5, "unit": "µM"},
      {"measurement": "Average survival days", "setting": "L1210 [6]", "value": 18.7},
      {"measurement": "Body weight", "setting": "L1210 [6]", "value": 26.1, "unit": "g"},
      {"measurement": "T/C", "setting": "L1210 [6]", "value": 223, "unit": "%"},
      {"measurement": "Weight change", "setting": "L1210 [6]", "value": 4, "unit": "%"},
      {"measurement": "Average survival days", "setting": "L1210 [7]", "value": 14},
      {"measurement": "Body weight", "setting": "L1210 [7]", "value": 19.5, "unit": "g"},
      {"measurement": "T/C", "setting": "L1210 [7]", "value": 167, "unit": "%"},
      {"measurement": "Weight change", "setting": "L1210 [7]", "value": 5, "unit": "%"},
      {"measurement": "Average survival days", "setting": "L1210 [8]", "value": 9},
      {"measurement": "Body weight", "setting": "L1210 [8]", "value": 20.5, "unit": "g"},
      {"measurement": "T/C", "setting": "L1210 [8]", "value": 107, "unit": "%"},
      {"measurement": "Weight change", "setting": "L1210 [8]", "value": 4, "unit": "%"},
      {"measurement": "Body weight", "setting": "L1210 [9]", "value": 22.1, "unit": "g"},
      {"measurement": "Body weight", "setting": "L1210 [10]", "value": 21.3, "unit": "g"},
      {"measurement": "Body weight", "setting": "L1210 [12]", "value": 22, "unit": "g"},
      {"measurement": "Max weight loss", "setting": "L1210 [15]", "value": 14, "unit": "%"},
      {"measurement": "half-life", "setting": "[4]", "value": 36.1, "unit": "min"},
      {"measurement": "Max weight loss", "setting": "L1210 [13]", "value": "None"},
      {"measurement": "Max weight loss", "setting": "L1210 [16]", "value": 3, "unit": "%"}
    ]}
  ]
}
